Experimental data collected from several papers.
ULK1: Serine/threonine-protein kinase ULK1 (ULK1, Homo sapiens, UniProt O75385)
CDKL1: Cyclin-dependent kinase-like 1 (CDKL1, Homo sapiens, UniProt Q00532)
MAP3K11: Mitogen-activated protein kinase kinase kinase 11 (MAP3K11, Homo sapiens, UniProt Q16584)

For CN1CCc2cc(Nc3ncc(C4CC4)c(NCCCNC(=O)C4CCC4)n3)ccc2C1, the remaining activity was 1% (ULK1; enzyme activity, inhibitor, radiometric; 1 µM).
CC1(C)NC(=O)c2[nH]c3c(Cl)c(Cl)ccc3c2C1C#N (stereo not shown) has a ΔTm of 0 °C (CDKL1; thermal stability, DSF; 10 µM).
For Cc1cnc(NC2CCOCC2)nc1-n1cnc(C(=O)NC(CN)c2cc(F)cc(Cl)c2)c1 (stereo not shown), the remaining activity was 1% (Mitogen-activated protein kinase 1 (Mapk1, Mus musculus, UniProt P63085); enzyme activity, inhibitor, radiometric; 1 µM).
CCN1CCC2(CC1)NC(=O)c1c(c3ccc(Cl)c(Cl)c3n1C)C2C#N (racemic) gave a ΔTm of -0.1 °C (CDKL1; thermal stability, DSF; 10 µM).
With NS(=O)(=O)c1ccc(CNc2ccnc(Nc3cccc(CN4CCOCC4)c3)n2)cc1 the remaining activity was 95% (MAP3K11; enzyme activity, inhibitor, radiometric; 1 µM).
The activity vs control of Cc1cc(NC(=O)c2cccc3cc(-c4cccc5[nH]nc(N)c45)ccc23)ccc1F is reported as 145% (Hepatocyte growth factor receptor (MET, Homo sapiens, UniProt P08581, D1228H); enzyme activity, inhibitor; 0.1 µM).
With Cc1ccc(NC(=O)c2ccc(C)c(C(F)(F)F)c2)cc1C#Cc1nn(C2CCC(O)CC2)c2ncnc(N)c12 (stereo not shown) the remaining signal was 136% (Hepatocyte growth factor receptor (MET, Homo sapiens, UniProt P08581, M1250T); cell-free assay; 10 µM).
The activity vs control of FC(F)(F)Oc1cccc(-c2cnc3ccc(-c4ccncc4)nn23)c1 is reported as 94% (Mitogen-activated protein kinase kinase kinase 1 (MAP3K1, Homo sapiens, UniProt Q13233); enzyme activity, inhibitor, radiometric; 5 µM).
With Cn1c2c(c3ccc(Cl)c(Cl)c31)C(C#N)C1(CCOCC1)NC2=O (stereo not shown) the ΔTm was -0.1 °C (CDKL1; thermal stability, DSF; 10 µM).
For NS(=O)(=O)c1ccc(CNc2nc(Nc3cccc(NC(=O)N4CCCC4)c3)ncc2Br)cc1, the remaining activity was 24% (MAP3K11; enzyme activity, inhibitor, radiometric; 1 µM).
CN1CCC2(CC1)NC(=O)c1c(c3ccc(Cl)c(Cl)c3n1C)C2C#N (racemic) gave a ΔTm of 0 °C (CDKL1; thermal stability, DSF; 10 µM).
The inhibition of CN(C)C1CCN(CC#Cc2nn(C3CCCC3)c3nc(NCc4ccccc4)ncc23)C1 (stereo not shown) is reported as 0% (Interleukin-1 receptor-associated kinase 4 (IRAK4, Homo sapiens, UniProt Q9NWZ3); enzyme activity, inhibitor, FRET; 10 µM).
Nc1ncnc2occ(-c3ccc(NC(=O)Nc4cc(C(F)(F)F)ccc4F)cc3)c12 has a remaining signal of 0.05% (Myosin-IIIa (MYO3A, Homo sapiens, UniProt Q8NEV4); cell-free assay; 20 µM).
NS(=O)(=O)c1ccc(CNc2nc(Nc3cccc(CN4CCOCC4)c3)ncc2C2CC2)cc1 has a remaining activity of 68% (MAP3K11; enzyme activity, inhibitor, radiometric; 1 µM).
The inhibition of CCN1CCN(Cc2ccc(NC(=O)c3ccc(C)c(Oc4ccnc5[nH]ccc45)c3)cc2C(F)(F)F)CC1 is reported as -13.9% (Eukaryotic elongation factor 2 kinase (EEF2K, Homo sapiens, UniProt O00418); target engagement in cells, inhibitor, chemoproteomics; A-375; 50 nM).
With Cn1c2c(Cl)c(Cl)ccc2c2cc[nH]c(=O)c21 the ΔTm was -0.1 °C (CDKL1; thermal stability, DSF; 10 µM).
For NS(=O)(=O)c1ccc(CNc2nc(Nc3cccc(NC(=O)N4CCCC4)c3)ncc2C2CC2)cc1, the remaining activity was 82% (ULK1; enzyme activity, inhibitor, radiometric; 1 µM).
For N#CC1c2c([nH]c3c(Cl)c(Cl)ccc23)C(=O)NC12CCCCC2 (racemic), the ΔTm was 0.2 °C (CDKL1; thermal stability, DSF; 10 µM).
With O=C(NCCCNc1nc(Nc2cccc(CN3CCOCC3)c2)ncc1C1CC1)C1CCC1 the remaining activity was 9% (ULK1; enzyme activity, inhibitor, radiometric; 1 µM).
